From PMC7254805 (ACS Omega, 2020)
Values after ≈ are worked out from the molar mass of the structure shown. “Also recorded” adds a separate entry of the source.

How the values were obtained:
[1] = Oral bioavailability in mice, plasma RP-HPLC; format: in vivo, BALB/c mice
Huh7.5 cells = assay: Cell viability MTT assay; format: cell-based; settings: up to 5 mM
Procedure, shortened: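 Huh7.5 cells are seeded at 2 × 10^4 per well in DMEM with 10% serum and incubated overnight at 37 °C. After 12 h, cells are treated with a range of test compound concentrations, and viability is read by MTT. Untreated cells serve as control. Data are mean ± SD of three independent experiments; CC50 is taken from the dose response.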

trypsin = trypsin (Sus scrofa, UniProt P00761); assay: Cellular serine protease; format: biochemical; settings: up to 250 μM
Chain of trypsin (P00761 9-231): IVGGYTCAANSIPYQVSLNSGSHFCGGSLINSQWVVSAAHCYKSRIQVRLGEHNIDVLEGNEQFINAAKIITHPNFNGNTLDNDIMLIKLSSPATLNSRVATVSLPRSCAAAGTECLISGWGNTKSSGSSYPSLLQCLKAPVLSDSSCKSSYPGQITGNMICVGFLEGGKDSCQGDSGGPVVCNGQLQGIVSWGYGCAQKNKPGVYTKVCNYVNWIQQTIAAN
Procedure, shortened: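 Trypsin is pre-incubated with increasing test compound concentrations, then FITC-labelled casein substrate is added for 1 h at 37 °C. The reaction is stopped with trichloroacetic acid (6.1 N) and centrifuged. Supernatant fluorescence is read at excitation 485 nm and emission 538 nm. Activity is expressed relative to a no-compound reaction (100%); G. max trypsin inhibitor is the positive control.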

HCV NS3/4A protease = HCV NS3/4A protease (Hepatitis C virus, UniProt P26662); assay: HCV NS3/4A protease fluorimetric activity assay; format: biochemical
Chain of HCV NS3/4A protease (P26662 1027-1208, other chains not shown): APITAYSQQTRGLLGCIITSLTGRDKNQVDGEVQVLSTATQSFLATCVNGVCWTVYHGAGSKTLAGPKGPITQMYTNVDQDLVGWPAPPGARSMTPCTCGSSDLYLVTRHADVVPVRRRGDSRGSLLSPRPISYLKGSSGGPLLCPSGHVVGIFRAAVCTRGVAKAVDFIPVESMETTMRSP
Procedure, shortened: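 Purified single-chain NS3/4A (scNS3/4A, 0.1 μM) is pre-incubated with test compound, then purified EGFP-NS5A/B-CBD fusion substrate (0.5 μM) is added for 1 h at 37 °C. Cellulose slurry stops the reaction; after centrifugation, supernatant fluorescence is read at 484/538 nm. Compounds are screened at 50 μM, with dose response over 10–100 μM. Activity is relative to a no-compound reaction (100%); telaprevir is the positive control.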

[2] = tested on: Huh7 cells harboring HCV monocistronic replicon genotype 2a (Rep2a); assay: HCV replication assay in Rep2a cell line; format: cell-based, HCV genotype 2a; settings: at 250 μM, compared with Telaprevir
BALB/c mice [3] = assay: Acute oral toxicity in mice; format: in vivo; settings: for maximum acute tolerance dose: BALB/c mice
BALB/c mice [4] = assay: Sub-acute; format: in vivo
Procedure, shortened: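 Sub-acute oral toxicity per OECD 407 in BALB/c mice. Test compounds are given orally daily for 28 consecutive days at 1000 or 500 mg/kg b. wt/day, in water or PEG-400. Vehicle controls receive water or PEG-400 at 200 μL/day/mouse. Body weight, food and water intake, behaviour and toxicity signs are recorded. Liver sections (5 μm) are H&E-stained for light microscopy.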

Aqueous solubility = format: physicochemical; settings: water
[5] = BALB/c, mouse, plasma, po, 500 mg/kg

COc1ccc(CC(CC(=O)O)C(=O)O)cc1OC (centres unmarked) [D8, 2-(3,4-Dimethoxybenzyl)succinic Acid]
plasma concentration after 2 h ([1]; 500 mg/kg p.o): 595 μg mL^–1
Cmax [1, 5]: ~595 µg/mL
Tmax [1, 5]: 1 h
half-life [1, 5]: 120 min
cellular toxicity (Huh7.5 cells): did not induce any toxicity; also recorded: no perceptible cellular toxicity
inhibition of trypsin activity (trypsin): did not show an inhibition; also recorded: does not occur even at 250 μM
IC50 (HCV NS3/4A protease): < 10 µM
IC90 (HCV NS3/4A protease): 50 µM
reduction in HCV negative strand synthesis [2]: matching that of the inhibition by Telapravir
liver histology (BALB/c mice [3]; maximum acute tolerance dose 4000 mg/kg b. wt p.o, vs water control): normal histoarchitecture
death of mice (BALB/c mice [3]; oral, 5000 mg/kg b. wt): 40%
death of mice (BALB/c mice [3]; oral, 5250 mg/kg b. wt): 100%
maximum acute tolerance dose (BALB/c mice [3]; oral): 4000 mg/kg b. wt
tolerance dose relative to phyllanthin (BALB/c mice [3]; oral, D8 4000 vs phyllanthin 1500 mg/kg): ~2.5 times
changes in general behavior and body weights (BALB/c mice [4]; 1000 mg/kg b. wt/day oral, 28 consecutive days): did not exhibit any undesirable changes
liver histology (BALB/c mice [4]; 1000 mg/kg b. wt/day oral, 28 days): normal histology

COC[C@@H](Cc1ccc(OC)c(OC)c1)[C@@H](COC)Cc1ccc(OC)c(OC)c1 [phyllanthin, reference compound]
bioavailability (plasma, up to 24 h) ([1]; 500 mg/kg b. wt p.o): could not observe any bioavailability
absorbed concentration in plasma ([1]; 1500 mg/kg b. wt p.o): very low concentration
solubility (Aqueous solubility): 250 µg/mL (≈ 597 µM)
IC50 (HCV NS3/4A protease): ~50 µM
death of mice (BALB/c mice [3]; oral, 2000 mg/kg b. wt): 100%
maximum acute tolerance dose (BALB/c mice [3]; oral): 1500 mg/kg b. wt
changes in general behavior and body weights (BALB/c mice [4]; 500 mg/kg b. wt/day oral in PEG-400, 28 consecutive days): did not exhibit any undesirable changes
